Consider four compounds from ChEMBL document CHEMBL1122445, “Novel fluorinated antifolates. Enzyme inhibition and cytotoxicity studies on 2'- and 3'-fluoroaminopterin” (J Med Chem, 1983).

Structures are written as SMILES.

As a reminder, the Ki is the dissociation constant of the complex between target and ligand, obtained from inhibition or displacement. By EC50 is commonly meant the midpoint of the concentration-response curve. High values mean weaker potency, low ones greater potency.

The target in experiment [1] is Dihydrofolate reductase (Lactobacillus casei, UniProt P00381). Description: Inhibition of dihydrofolate reductase in Lactobacillus casei. The following applies: read-out: I50. On the set-up: species or system Lacticaseibacillus casei. In short, it runs like this:
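L. casei DHFR purified to homogeneity from an MTX-resistant overproducer strain, with enzyme level (4–5 × 10^-9 M) set by MTX titration. […] Rates were taken from the linear 0.5–2 min region. I50 is the concentration halving the rate; Ki is from the Cha equation, correcting for inhibitor depletion.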

The target of experiment [2] is T1, Dihydrofolate reductase (Escherichia coli, UniProt P0ABQ4).
T1 sequence (P0ABQ4 whole entry): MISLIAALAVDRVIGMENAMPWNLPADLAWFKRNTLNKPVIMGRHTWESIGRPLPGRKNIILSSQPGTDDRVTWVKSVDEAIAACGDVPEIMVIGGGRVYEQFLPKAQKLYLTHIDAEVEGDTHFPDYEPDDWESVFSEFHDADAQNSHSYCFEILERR
In words: Inhibition of dihydrofolate reductase in Escherichia coli. The following applies: read-out: I50. In short, it runs like this:
(§1)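 E. coli MB 1428 MTX-resistant overproducer DHFR purified to homogeneity by MTX affinity chromatography; spectrophotometric assay at pH 7.2 with 40 μM NADPH and 44 μM dihydrofolate (Km 0.44 μM); enzyme 4 to 5×10^-9 M, titrated with MTX. Rates taken over linear 0.5–2 min (<10% substrate used). I50 = half of control rate; Ki from I50 via Cha equation corrected for enzyme-bound inhibitor.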

Experiment [3] deals with T2, Dihydrofolate reductase (Homo sapiens, UniProt P00374).
T2 sequence (P00374 whole entry): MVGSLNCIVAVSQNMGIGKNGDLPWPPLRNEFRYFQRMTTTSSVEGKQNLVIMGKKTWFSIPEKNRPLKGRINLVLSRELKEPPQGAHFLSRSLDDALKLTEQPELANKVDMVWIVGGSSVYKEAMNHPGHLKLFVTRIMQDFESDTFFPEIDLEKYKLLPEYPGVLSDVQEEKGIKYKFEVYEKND
In words: Inhibition of dihydrofolate reductase in HeLa cells. As to conditions: read-out: I50. It counts as cell-based.

The next experiment has as its system Escherichia coli. Description: Inhibition constant (Ki) was determined in Escherichia coli. The experiment is classed as functional. In short, it runs like this: as §1
The subject of a further experiment is HuTu80. In words: Inhibition of growth (cytotoxicity) of HuTu 80 cell line in vitro. It counts as functional, cell-based. As to conditions: Homo sapiens. In short, it runs like this: (§2)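 About 1 × 10^5 L1210 or HuTu 80 cells in 1 mL of their original medium with inhibitor, 37 °C for 72 h; counted by Coulter counter (10- to 20-fold growth in controls). EC50 = concentration reducing growth 50% versus inhibitor-free controls.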

The target in the next experiment is Lacticaseibacillus casei. In words: Inhibition constant (Ki) was determined in Lactobacillus casei. It counts as functional.
A further experiment deals with L1210. Description: Inhibition of growth (cytotoxicity) of L1210 cell line in vitro. It counts as functional, cell-based. The following applies: Mus musculus. In short, it runs like this:
as §2

Chain of Dihydrofolate reductase (Lactobacillus casei, UniProt P00381) (P00381 whole entry): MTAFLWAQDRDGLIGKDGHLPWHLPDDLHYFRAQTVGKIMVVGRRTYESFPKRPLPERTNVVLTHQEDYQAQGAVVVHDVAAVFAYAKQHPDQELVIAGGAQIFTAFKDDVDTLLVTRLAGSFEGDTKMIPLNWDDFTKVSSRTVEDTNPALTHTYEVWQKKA

For the compound `Nc1nc(N)c2nc(CNc3ccc(C(=O)NC(CCC(=O)O)C(=O)O)cc3F)cnc2n1` (configuration not stated), the figures for the IC50 at Dihydrofolate reductase [1], at Dihydrofolate reductase [2] and on Dihydrofolate reductase [3] were 3.5 nM, 5 nM and 19 nM, respectively. In addition, the Ki came out at 0.03 nM in the experiment with Escherichia coli and 0.06 nM on Lacticaseibacillus casei. Also, the concentration giving a half-maximal response (EC50) in the experiment on HuTu80 amounted to 2.3 nM; with L1210 it was 1 nM.
As to `Nc1nc(N)c2nc(CNc3ccc(C(=O)NC(CCC(=O)O)C(=O)O)c(F)c3)cnc2n1` (configuration not stated), the IC50 on Dihydrofolate reductase [1] turned out to be 4.7 nM; at Dihydrofolate reductase [2], 10 nM; at Dihydrofolate reductase [3] it was 27 nM. For the same compound, the inhibition constant Ki with Escherichia coli stood at 0.08 nM; on Lacticaseibacillus casei it was 0.095 nM. The EC50 in the experiment with HuTu80 turned out to be 4.8 nM; with L1210, 2.3 nM.
For `Nc1nc(N)c2nc(CNc3ccc(C(=O)N[C@@H](CCC(=O)O)C(=O)O)cc3)cnc2n1` [AMINOPTERIN], the results for the IC50 on Dihydrofolate reductase [1] and on Dihydrofolate reductase [2] were 5 nM and 11 nM, respectively. The inhibition constant Ki amounted to 0.09 nM in the experiment with Escherichia coli and 0.11 nM at Lacticaseibacillus casei. For the same compound, the half-maximal effective concentration (EC50) worked out at 4.7 nM in the experiment with HuTu80 and 1.8 nM in the experiment with L1210.
As for `CN(Cc1cnc2nc(N)nc(N)c2n1)c1ccc(C(=O)N[C@@H](CCC(=O)O)C(=O)O)cc1` [METHOTREXATE], the half-maximal effective concentration (EC50) came out at 4.5 nM with HuTu80 and 3.2 nM in the experiment with L1210.
